Assay results published in ChEMBL document CHEMBL1143070, “Catechin gallates are NADP+-competitive inhibitors of glucose-6-phosphate dehydrogenase and other enzymes that employ NADP+ as a coenzyme” (Bioorg Med Chem, 2008).
The source made the active and inactive calls. The calls are words filed in the database; no cut-off is given here.

How the values were obtained:
[1] = molecular target: T1, Glucose-6-phosphate 1-dehydrogenase (Saccharomyces cerevisiae S288c, UniProt P11412); assay: Inhibition of yeast G6PD
T1 sequence (P11412 whole entry): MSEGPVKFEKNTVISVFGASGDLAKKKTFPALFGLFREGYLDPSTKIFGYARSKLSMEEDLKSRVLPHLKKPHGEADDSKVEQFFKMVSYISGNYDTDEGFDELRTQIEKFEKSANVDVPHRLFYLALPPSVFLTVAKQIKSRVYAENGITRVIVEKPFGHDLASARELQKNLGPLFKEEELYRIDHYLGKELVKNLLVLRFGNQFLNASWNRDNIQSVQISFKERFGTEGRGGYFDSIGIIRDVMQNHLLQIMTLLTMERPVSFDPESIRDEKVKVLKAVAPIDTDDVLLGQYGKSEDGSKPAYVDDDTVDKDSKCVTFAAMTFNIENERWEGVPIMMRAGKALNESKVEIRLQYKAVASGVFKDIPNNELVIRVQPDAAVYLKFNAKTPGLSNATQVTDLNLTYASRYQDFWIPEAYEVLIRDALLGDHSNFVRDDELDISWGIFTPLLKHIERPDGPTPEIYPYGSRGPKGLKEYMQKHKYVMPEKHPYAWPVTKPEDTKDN

3T3-L1 [2] = assay: Inhibition of G6PD-mediated NADPH production in mouse 3T3-L1 cells at above 100 umol/L; assay type: cell-based
How it was run: (§1)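 Fully differentiated 3T3-L1 adipocytes were lysed in NETN buffer and spun at 4 °C; supernatants were used at once. 1.0 µg protein was incubated at 30 °C with inhibitor (DMSO <0.2% v/v) in 0.1 mol/L Tris pH 7.5, 150 mmol/L NaCl, 6 mmol/L MgCl2, 0.5 mmol/L G6P, 0.5 mmol/L 6-phosphogluconate and 0.25 mmol/L NADP+. Total NADPH production was normalized to Bradford protein. Values are means of three independent experiments.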

[3] = Inhibition of IDH
[4] = (§2) Inhibition of G6PD-mediated NADPH production in mouse 3T3-L1 cells; assay type: cell-based; how it was run: as §1
3T3-L1 [5] = assay: Ratio of IC50 for yeast G6PD to IC50 for G6PD-mediated NADPH production in mouse 3T3-L1 cells; assay type: cell-based
[6] = molecular target: 6-phosphogluconate dehydrogenase, decarboxylating (Saccharomyces cerevisiae) (UniProt P38720); assay: Inhibition of 6PGD
Sequence of 6-phosphogluconate dehydrogenase, decarboxylating (Saccharomyces cerevisiae) (P38720 whole entry, looked up): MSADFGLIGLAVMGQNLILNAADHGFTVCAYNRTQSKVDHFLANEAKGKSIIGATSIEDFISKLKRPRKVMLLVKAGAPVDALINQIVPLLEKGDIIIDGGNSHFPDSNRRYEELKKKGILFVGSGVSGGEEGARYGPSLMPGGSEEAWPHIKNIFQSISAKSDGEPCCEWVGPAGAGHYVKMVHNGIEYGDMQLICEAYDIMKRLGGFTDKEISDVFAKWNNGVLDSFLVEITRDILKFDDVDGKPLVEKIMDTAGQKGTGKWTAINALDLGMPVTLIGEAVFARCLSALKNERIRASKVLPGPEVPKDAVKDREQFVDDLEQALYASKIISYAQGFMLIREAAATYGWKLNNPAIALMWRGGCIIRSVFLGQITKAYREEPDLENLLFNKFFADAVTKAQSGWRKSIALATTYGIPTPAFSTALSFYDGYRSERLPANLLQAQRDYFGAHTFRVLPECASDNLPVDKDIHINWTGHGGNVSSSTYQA

3T3-L1 [7] = assay: as §2; assay type: cell-based; how it was run: as §1
Homo sapiens = assay: Plasma concentration in human at 50 mg, po; details: in vivo

| SMILES | IC50 [1] [µM] | inhibition (3T3-L1 [2]) [%] | IC50 [3] [µM] | IC50 [4] [µM] | Ratio IC50 (3T3-L1 [5]) | IC50 [6] [µM] | Activity (3T3-L1 [7]) | concentration (Homo sapiens) [nM] |
| --- | --- | --- | --- | --- | --- | --- | --- | --- |
| Oc1cccc(/C=N/NC(=S)N/N=C/c2cccc(O)c2O)c1O | 56.4 |  |  |  |  |  |  |  |
| CCOc1cccc(-c2cc(C(=O)N/N=C/c3ccccc3O)[nH]n2)c1 | 21.8 |  |  |  |  |  |  |  |
| C[C@]12CC[C@H](O)CC1=CC[C@@H]1[C@@H]2CC[C@]2(C)C(=O)CC[C@@H]12 |  | 40 |  |  |  |  |  |  |
| O=C(O[C@@H]1Cc2c(O)cc(O)cc2O[C@H]1c1ccc(O)c(O)c1)c1cc(O)c(O)c(O)c1 [(-)-CATECHINGALLATE] | 0.24 |  | 6.62 | 25 | 100 | 1.28 |  |  |
| Oc1cc(O)c2c(c1)O[C@@H](c1ccc(O)c(O)c1)[C@H](O)C2 [(-)-CATECHIN] | > 1000 |  | > 1000 |  |  |  | inactive |  |
| Oc1cc(O)c2c(c1)O[C@H](c1ccc(O)c(O)c1)[C@H](O)C2 [(-)-EPICATECHIN] | > 1000 |  | > 1000 |  |  |  | inactive |  |
| Oc1cc(O)c2c(c1)O[C@@H](c1cc(O)c(O)c(O)c1)[C@H](O)C2 [(-)-GALLOCATECHIN] | > 1000 |  | > 1000 |  |  |  | inactive |  |
| O=C(O[C@@H]1Cc2c(O)cc(O)cc2O[C@@H]1c1ccc(O)c(O)c1)c1cc(O)c(O)c(O)c1 [EPICATECHIN GALLATE] | 0.18 |  | 10.8 | 25 | 100 | 1.21 |  |  |
| Oc1cc(O)c2c(c1)O[C@H](c1cc(O)c(O)c(O)c1)[C@H](O)C2 [EPIGALLOCATECHIN] | > 1000 |  | > 1000 |  |  |  | inactive |  |
| O=C(O[C@@H]1Cc2c(O)cc(O)cc2O[C@@H]1c1cc(O)c(O)c(O)c1)c1cc(O)c(O)c(O)c1 [EPIGALOCATECHIN GALLATE] | 0.25 |  | 6.44 | 25 | 100 | 0.72 |  | 300 |
| O=C(O[C@@H]1Cc2c(O)cc(O)cc2O[C@H]1c1cc(O)c(O)c(O)c1)c1cc(O)c(O)c(O)c1 [GALLOCATECHIN GALLATE] | 0.23 |  | 2.72 | 25 | 100 | 1.45 |  |  |
